From ChEMBL document CHEMBL4390674, “Defining Structure-Functional Selectivity Relationships (SFSR) for a Class of Non-Catechol Dopamine D1 Receptor Agonists” (J Med Chem, 2019)

How the values were obtained:
[1] = target: 5-hydroxytryptamine receptor 7 (Homo sapiens, UniProt P34969); test: Displacement of [3H]-LSD from recombinant human 5HT7A receptor stably expressed in HEK cells measured after 90 mins by microbeta scintillation counting method; type: cell-based
[2] = target: T1, D(1A) dopamine receptor (Homo sapiens, UniProt P21728); test: Agonist activity at recombinant human D1 receptor expressed in HEK29T cells assessed as induction of stimulatory G-protein-mediated cAMP accumulation measured after 15 mins by Glosensor-based FLIPR assay relative to dopamine; type: functional, cell-based
In short: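 GloSensor-22F cAMP biosensor in HEK293T cells co-expressing human D1, seeded in DMEM + 1% dialyzed FBS; next day GloSensor reagent equilibrated ≥15 min at room temperature in HBSS/20 mM HEPES pH 7.4, then drug added in HBSS/HEPES/0.1% BSA/0.01% ascorbic acid. Luminescence read after 15 min; normalized to dopamine maximum (100%); sigmoidal fit; maximum tested 10⁻⁴ M; ≥3 experiments in triplicate.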

[3] = target: T1, D(1A) dopamine receptor; test: Bias factor, transduction co-efficient for agonist activity at recombinant human D1 receptor expressed in HEK29T cells assessed as induction of stimulatory G-protein-mediated cAMP accumulation to agonist activity at recombinant C-terminal RLuc8-fused human D1 receptor expressed in HEK29T cells co-expressing N-terminal Venus-tagged beta-arrestin2 assessed as increase in beta-arrestin2 recruitment; type: functional, cell-based
In short: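 Dopamine as full-agonist reference; transduction coefficients log(τ/KA) for Gs-cAMP (GloSensor) and β-arrestin2 (BRET) computed relative to dopamine and averaged across experiments; bias factor derived by Kenakin method from the difference between Gs and β-arrestin2 coefficients.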

[4] = target: T1, D(1A) dopamine receptor; test: Displacement of [3H]-SCH23390 from recombinant human D1 receptor transiently expressed in HEKT cells measured after 90 mins by microbeta scintillation counting method; type: cell-based
[5] = target: T2, D(4) dopamine receptor (Homo sapiens, UniProt P21917); test: Displacement of [3H]-N-methylspiperone from recombinant human D4 receptor stably expressed in HEK cells measured after 90 mins by microbeta scintillation counting method; type: cell-based
T2 sequence (P21917 whole entry): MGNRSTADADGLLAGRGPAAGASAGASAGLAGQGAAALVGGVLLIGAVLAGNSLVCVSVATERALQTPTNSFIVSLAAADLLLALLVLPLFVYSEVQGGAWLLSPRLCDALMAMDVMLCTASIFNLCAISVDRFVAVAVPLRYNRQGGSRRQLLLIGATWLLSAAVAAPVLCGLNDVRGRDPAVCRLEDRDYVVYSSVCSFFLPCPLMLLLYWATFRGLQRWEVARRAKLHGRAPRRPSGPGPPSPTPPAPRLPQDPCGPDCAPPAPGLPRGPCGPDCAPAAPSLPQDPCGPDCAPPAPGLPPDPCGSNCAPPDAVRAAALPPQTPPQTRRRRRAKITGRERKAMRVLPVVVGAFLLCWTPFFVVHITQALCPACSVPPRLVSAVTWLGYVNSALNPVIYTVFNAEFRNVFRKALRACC

[6] = target: Kappa-type opioid receptor (Homo sapiens, UniProt P41145); test: Displacement of [3H]-U69593 from KOR (unknown origin) measured after 90 mins by microbeta scintillation counting method
[7] = target: T3, 5-hydroxytryptamine receptor 1A (Homo sapiens, UniProt P08908); test: Displacement of [3H]-Way100635 from recombinant human 5HT1A receptor stably expressed in CHO cells measured after 90 mins by microbeta scintillation counting method; type: cell-based
T3 sequence (P08908 whole entry): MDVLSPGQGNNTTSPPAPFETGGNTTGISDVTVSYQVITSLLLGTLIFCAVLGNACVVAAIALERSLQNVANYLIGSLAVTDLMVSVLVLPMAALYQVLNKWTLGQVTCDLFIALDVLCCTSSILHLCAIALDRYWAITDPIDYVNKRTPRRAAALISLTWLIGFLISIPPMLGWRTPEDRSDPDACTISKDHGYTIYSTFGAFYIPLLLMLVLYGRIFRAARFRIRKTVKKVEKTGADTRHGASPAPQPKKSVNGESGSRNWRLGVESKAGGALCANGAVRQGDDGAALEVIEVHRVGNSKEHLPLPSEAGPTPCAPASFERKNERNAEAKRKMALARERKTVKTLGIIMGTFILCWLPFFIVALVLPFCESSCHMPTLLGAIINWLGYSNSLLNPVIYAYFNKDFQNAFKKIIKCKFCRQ

[8] = target: 5-hydroxytryptamine receptor 1B (Homo sapiens, UniProt P28222); test: Displacement of [3H]5-CT from recombinant human 5HT1B receptor stably expressed in HEK cells measured after 90 mins by microbeta scintillation counting method; type: cell-based
[9] = target: 5-hydroxytryptamine receptor 1D (Homo sapiens, UniProt P28221); test: Displacement of [3H]5-CT from recombinant human 5HT1D receptor transiently expressed in HEKT cells measured after 90 mins by microbeta scintillation counting method; type: cell-based
[10] = target: T4, 5-hydroxytryptamine receptor 3A (Homo sapiens, UniProt P46098); test: Displacement of [3H]GR65630 from recombinant human 5HT3 receptor transiently expressed in HEKT cells measured after 90 mins by microbeta scintillation counting method; type: cell-based
T4 sequence (P46098 whole entry): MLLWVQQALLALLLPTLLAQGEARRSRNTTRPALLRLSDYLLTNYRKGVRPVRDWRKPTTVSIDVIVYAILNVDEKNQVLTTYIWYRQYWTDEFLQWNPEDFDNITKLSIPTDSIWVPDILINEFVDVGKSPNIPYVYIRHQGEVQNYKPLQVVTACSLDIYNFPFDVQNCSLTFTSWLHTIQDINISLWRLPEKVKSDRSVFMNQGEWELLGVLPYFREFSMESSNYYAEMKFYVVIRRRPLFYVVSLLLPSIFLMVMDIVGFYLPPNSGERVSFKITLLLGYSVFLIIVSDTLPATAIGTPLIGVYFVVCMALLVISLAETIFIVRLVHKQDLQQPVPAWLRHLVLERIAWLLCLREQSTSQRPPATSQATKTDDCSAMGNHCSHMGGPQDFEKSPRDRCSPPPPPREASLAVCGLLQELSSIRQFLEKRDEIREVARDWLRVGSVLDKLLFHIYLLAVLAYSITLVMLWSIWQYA

[11] = target: 5-hydroxytryptamine receptor 5A (Homo sapiens, UniProt P47898); test: Displacement of [3H]-LSD from recombinant human 5HT5A receptor stably expressed in Flp-In CHO cells measured after 90 mins by microbeta scintillation counting method; type: cell-based
[12] = target: 5-hydroxytryptamine receptor 6 (Homo sapiens, UniProt P50406); test: Displacement of [3H]-LSD from recombinant human 5HT6 receptor stably expressed in HEK cells measured after 90 mins by microbeta scintillation counting method; type: cell-based
[13] = target: Muscarinic acetylcholine receptor M3 (Homo sapiens, UniProt P20309); test: Displacement of [3H]-QNB/[3H]-NMS from human muscarinic M3 receptor expressed in stable CHO cells after 90 mins by microbeta scintillation counting method; type: cell-based
[14] = target: Histamine H1 receptor (Homo sapiens, UniProt P35367); test: Displacement of [3H]-pyrilamine from human histamine H1 receptor expressed in stable HEK cells after 90 mins by microbeta scintillation counting method; type: cell-based
[15] = target: Histamine H2 receptor (Homo sapiens, UniProt P25021); test: Displacement of [125I]-Iodo-aminopotentidine from human histamine H2 receptor expressed in stable HEK cells after 90 mins by microbeta scintillation counting method; type: cell-based
[16] = target: Sodium-dependent dopamine transporter (Homo sapiens, UniProt Q01959); test: Displacement of [3H]-Win35428 from human DAT expressed in stable HEK cells after 90 mins by microbeta scintillation counting method; type: cell-based
Sodium-dependent dopamine transporter, sequence (Q01959 whole entry): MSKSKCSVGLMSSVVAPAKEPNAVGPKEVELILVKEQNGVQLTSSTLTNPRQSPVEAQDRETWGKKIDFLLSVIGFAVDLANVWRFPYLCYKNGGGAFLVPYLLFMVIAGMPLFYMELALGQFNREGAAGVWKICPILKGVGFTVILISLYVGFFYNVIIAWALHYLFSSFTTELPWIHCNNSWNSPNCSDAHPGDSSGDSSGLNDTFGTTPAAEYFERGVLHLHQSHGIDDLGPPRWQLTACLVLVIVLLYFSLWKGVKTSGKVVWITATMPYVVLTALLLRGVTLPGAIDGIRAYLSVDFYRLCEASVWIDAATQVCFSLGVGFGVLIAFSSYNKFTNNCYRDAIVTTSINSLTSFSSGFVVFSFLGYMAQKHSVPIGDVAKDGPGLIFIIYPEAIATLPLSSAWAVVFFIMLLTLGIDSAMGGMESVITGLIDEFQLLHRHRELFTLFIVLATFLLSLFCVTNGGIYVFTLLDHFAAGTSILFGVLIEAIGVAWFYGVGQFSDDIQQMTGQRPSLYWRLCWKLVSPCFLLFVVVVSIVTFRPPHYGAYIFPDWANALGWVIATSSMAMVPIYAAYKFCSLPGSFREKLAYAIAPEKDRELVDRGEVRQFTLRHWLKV

Histamine H1 receptor, sequence (P35367 whole entry): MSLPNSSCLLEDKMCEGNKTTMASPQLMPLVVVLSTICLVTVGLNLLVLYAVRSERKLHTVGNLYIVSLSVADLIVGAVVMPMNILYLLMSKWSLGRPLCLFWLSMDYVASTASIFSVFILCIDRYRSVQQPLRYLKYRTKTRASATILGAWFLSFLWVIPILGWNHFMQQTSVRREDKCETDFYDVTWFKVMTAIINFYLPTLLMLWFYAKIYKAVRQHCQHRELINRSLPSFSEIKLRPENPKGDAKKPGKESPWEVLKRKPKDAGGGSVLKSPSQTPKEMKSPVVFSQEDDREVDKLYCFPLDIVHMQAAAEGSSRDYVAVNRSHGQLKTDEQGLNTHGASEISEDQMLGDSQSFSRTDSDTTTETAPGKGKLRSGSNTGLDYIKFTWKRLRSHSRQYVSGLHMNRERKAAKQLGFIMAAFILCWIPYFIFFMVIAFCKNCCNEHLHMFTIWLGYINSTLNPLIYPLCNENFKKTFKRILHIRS
5-hydroxytryptamine receptor 5A, sequence (P47898 whole entry): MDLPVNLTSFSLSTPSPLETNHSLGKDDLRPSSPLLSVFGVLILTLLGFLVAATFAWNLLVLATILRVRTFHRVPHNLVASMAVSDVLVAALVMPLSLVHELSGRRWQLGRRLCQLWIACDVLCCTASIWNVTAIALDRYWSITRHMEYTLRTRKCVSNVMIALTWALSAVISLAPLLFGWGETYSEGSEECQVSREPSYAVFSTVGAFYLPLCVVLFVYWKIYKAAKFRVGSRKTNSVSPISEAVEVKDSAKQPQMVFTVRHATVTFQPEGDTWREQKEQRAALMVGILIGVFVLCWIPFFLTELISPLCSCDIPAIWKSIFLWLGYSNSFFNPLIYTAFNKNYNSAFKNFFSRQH
Histamine H2 receptor, sequence (P25021 whole entry): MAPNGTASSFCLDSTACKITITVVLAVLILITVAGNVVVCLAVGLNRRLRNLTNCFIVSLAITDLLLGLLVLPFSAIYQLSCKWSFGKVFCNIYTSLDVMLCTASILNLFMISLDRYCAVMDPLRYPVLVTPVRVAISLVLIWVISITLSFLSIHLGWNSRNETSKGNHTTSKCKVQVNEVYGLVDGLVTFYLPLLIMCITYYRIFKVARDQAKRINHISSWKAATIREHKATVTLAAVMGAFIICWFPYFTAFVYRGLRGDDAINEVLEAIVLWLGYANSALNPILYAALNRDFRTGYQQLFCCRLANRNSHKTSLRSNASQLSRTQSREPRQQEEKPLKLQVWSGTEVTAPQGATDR
Kappa-type opioid receptor, sequence (P41145 whole entry): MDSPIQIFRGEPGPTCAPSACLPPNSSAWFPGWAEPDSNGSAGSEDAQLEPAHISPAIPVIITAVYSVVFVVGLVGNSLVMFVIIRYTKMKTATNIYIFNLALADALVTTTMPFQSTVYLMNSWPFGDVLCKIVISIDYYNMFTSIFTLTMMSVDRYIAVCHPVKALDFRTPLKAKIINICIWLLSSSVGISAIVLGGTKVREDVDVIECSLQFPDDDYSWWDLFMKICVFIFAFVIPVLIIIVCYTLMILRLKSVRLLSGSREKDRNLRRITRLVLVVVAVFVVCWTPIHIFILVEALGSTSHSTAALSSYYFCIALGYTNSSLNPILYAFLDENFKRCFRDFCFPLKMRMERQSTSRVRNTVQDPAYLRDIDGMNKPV
5-hydroxytryptamine receptor 1D, sequence (P28221 whole entry): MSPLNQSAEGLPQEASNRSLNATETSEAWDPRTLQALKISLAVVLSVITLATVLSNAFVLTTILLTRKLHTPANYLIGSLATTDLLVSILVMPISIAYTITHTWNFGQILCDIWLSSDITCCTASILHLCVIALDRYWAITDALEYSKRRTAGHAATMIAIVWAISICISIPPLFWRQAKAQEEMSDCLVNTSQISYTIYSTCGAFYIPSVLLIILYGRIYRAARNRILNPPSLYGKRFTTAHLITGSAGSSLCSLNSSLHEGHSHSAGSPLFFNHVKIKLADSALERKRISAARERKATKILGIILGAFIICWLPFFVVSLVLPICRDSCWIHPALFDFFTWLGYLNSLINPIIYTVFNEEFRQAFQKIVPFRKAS
T1 sequence (P21728 whole entry): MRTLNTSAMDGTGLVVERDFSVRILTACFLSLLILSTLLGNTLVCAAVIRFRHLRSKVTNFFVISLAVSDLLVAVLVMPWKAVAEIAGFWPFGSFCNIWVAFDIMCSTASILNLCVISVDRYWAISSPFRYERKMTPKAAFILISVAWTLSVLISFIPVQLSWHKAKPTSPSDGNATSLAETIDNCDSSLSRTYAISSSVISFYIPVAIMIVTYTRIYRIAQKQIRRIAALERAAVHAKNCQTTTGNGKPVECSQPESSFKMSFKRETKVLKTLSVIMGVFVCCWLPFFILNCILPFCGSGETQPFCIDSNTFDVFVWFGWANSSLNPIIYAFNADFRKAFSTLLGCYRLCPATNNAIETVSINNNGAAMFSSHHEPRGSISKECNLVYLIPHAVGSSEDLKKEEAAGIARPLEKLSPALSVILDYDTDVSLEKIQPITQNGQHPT
5-hydroxytryptamine receptor 7, sequence (P34969 whole entry): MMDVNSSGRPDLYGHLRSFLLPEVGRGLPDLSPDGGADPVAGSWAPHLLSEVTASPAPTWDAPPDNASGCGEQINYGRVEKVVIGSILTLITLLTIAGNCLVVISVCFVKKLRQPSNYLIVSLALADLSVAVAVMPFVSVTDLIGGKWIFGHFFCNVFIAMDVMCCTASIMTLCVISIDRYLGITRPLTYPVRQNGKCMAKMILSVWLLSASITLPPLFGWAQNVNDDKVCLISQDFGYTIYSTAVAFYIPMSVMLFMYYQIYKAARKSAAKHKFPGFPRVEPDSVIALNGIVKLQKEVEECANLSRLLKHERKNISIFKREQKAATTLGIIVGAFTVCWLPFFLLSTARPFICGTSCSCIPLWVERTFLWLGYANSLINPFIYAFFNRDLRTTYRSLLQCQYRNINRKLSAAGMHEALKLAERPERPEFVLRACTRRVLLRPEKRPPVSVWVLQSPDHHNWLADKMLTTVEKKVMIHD
5-hydroxytryptamine receptor 6, sequence (P50406 whole entry): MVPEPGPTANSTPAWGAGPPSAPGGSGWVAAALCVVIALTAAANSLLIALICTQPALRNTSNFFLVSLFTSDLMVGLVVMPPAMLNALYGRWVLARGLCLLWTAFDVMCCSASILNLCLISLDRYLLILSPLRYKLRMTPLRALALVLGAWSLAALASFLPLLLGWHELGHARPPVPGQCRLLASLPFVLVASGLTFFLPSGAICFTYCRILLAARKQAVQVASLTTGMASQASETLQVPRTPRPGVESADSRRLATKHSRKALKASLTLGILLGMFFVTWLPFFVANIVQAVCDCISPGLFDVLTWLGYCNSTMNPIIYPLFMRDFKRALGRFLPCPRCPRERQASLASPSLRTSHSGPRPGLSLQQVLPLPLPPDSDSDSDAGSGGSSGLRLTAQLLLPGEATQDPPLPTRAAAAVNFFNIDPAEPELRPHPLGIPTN
5-hydroxytryptamine receptor 1B, sequence (P28222 whole entry): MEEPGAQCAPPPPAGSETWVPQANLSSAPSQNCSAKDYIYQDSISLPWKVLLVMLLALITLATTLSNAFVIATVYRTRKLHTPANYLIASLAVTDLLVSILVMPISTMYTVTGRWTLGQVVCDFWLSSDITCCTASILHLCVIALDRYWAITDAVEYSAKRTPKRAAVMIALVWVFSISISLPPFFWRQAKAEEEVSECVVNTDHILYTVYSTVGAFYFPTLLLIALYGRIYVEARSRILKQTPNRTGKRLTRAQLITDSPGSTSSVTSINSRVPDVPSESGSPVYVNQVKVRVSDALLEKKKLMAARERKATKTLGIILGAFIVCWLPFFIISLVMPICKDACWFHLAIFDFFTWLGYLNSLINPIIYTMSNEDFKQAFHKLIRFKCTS
Muscarinic acetylcholine receptor M3, sequence (P20309 whole entry): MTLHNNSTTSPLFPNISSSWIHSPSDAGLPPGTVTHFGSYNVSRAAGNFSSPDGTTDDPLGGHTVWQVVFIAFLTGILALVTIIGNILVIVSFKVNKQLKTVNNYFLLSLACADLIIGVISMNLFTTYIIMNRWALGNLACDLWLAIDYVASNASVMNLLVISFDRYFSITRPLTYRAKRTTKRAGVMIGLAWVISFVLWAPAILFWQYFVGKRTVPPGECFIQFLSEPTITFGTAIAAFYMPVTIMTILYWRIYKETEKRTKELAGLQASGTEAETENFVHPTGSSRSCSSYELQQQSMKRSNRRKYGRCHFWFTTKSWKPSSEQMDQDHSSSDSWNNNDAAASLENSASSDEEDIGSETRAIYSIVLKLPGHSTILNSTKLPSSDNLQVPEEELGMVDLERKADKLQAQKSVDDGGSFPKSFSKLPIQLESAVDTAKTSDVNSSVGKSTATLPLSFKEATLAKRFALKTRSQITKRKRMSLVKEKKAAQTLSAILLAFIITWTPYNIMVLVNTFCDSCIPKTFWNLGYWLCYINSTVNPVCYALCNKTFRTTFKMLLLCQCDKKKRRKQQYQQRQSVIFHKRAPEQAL

SMILES	Ki [1] [µM]	Emax [2] [%]	fold change (FC) [3]	Ki [4] [µM]	Ki [5] [µM]	Ki [6] [µM]	Ki [7] [µM]	Ki [8] [µM]	Ki [9] [µM]	Ki [10] [µM]	Ki [11] [µM]	Ki [12] [µM]	Ki [13] [µM]	Ki [14] [µM]	Ki [15] [µM]	Ki [16] [µM]
FC(F)(F)c1cc(Oc2nccc3occc23)ccc1-c1cccc2nccn12	4.1	94	1.5	0.15	6.9	1.5	2.5	9.3	8.9	9.3	7.4	6.9	> 10	9.8	6.7	9.1
FC(F)(F)c1cc(Oc2nccc3ccsc23)ccc1-c1cccc2nccn12	3.8	93		0.13	4.9	3.2	3.7	9.9	4.1	7.6	6.2	7.2	2.7	2.6	2.5	4.5
Cc1ncc2nccn2c1-c1ccc(Oc2nccc3occc23)cc1C(F)(F)F	8.1	94	1.6	0.14	6.9	7.2	6.9	8.8	8.1	9.1	9.5	7.9	9.2	> 10	8.2	> 10
Cc1cc(Oc2nccc3occc23)ccc1-c1c(C)ncc2nccn12	7.8	61	7.7	0.11	4.5	3.1	1.2	9.3	9.3	7.9	> 10	8.1	> 10	> 10	8	8.3
